Reference: ChEMBL document CHEMBL4265939, “Discovery of phenylalanine derivatives as potent HIV-1 capsid inhibitors from click chemistry-based compound library” (Eur J Med Chem, 2018)

Legend:
[1] = system: Human immunodeficiency virus 1; assay: Antiviral activity against Human immunodeficiency virus 1 NL4-3 infected in human MT4 cells assessed as protection against virus-induced cytopathic effect after 2 days by bright-glo luciferase reporter gene assay; assay type: functional, organism-based
Summary of the method: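 MT-4 cells are infected with 200 TCID50 of HIV-1 NL4-3 over a range of compound concentrations, allowing multiple rounds of infection. After two days the medium is removed and Bright-Glo luminescence is read. […] At least triplicate; mean ± SD of at least two parallel tests.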

MT4 = assay: Cytotoxicity against human MT4 cells assessed as reduction in cell viability after 24 hrs by CytoTox-Glo cytotoxicity assay; assay type: cell-based; conditions: mt4, 24 h
Summary of the method: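 Uninfected MT-4 cells were cultured for 1 day with various compound concentrations, in parallel with the antiviral assays. Percent viable cells was read by the CytoTox-Glo kit following the manufacturer's protocol. […] Each value was run in at least triplicate and averaged from at least four independent experiments.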

[2] = Selectivity index, ratio of CC50 for human MT4 cells to EC50 for Human immunodeficiency virus 1 NL4-3 infected in human MT4 cells; assay type: toxicity, cell-based; conditions: read-out: Ratio CC50/EC50
Summary of the method: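 SI is CC50/EC50, both measured in MT-4 cells. For EC50, 200 TCID50 of NL4-3 infected MT-4 cells over multiple rounds in the presence of various compound concentrations. […] CC50 came from a 1-day CytoTox-Glo viability assay on uninfected cells.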

[3] = system: Human immunodeficiency virus 1; assay: Antiviral activity against Human immunodeficiency virus 1 NL4-3 infected in human MT2 cells measured 4 to 5 days post infection by luciferase reporter gene assay; assay type: functional, organism-based; conditions: Human immunodeficiency virus 1, NL4-3, MT2
[4] = Cytotoxicity against human MT2 cells after 4 days by XTT assay; assay type: cell-based
[5] = system: Human immunodeficiency virus 1; assay: Antiviral activity against ENV pseudotyped HIV1 B41 infected in human U87 cells expressing CD4/CCR5 measured after 48 hrs by luciferase reporter gene assay; assay type: functional, organism-based; conditions: Human immunodeficiency virus 1, B41, U-87 MG
Summary of the method: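 Early-stage single-round assay. U87.CD4.CCR5 target cells, 1.2×10^4 cells/well, are seeded and left 24 h at 37°C. Single-round HIV-1 B41 Env-pseudotyped firefly luciferase virus, produced in HEK293T without compound, is mixed with compound or DMSO vehicle and added to the cells. After 48 h at 37°C the cells are lysed, freeze-thawed and read for luciferase. IC50 from 3 parallel tests.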

[6] = system: Human immunodeficiency virus 1; assay: Antiviral activity against ENV pseudotyped HIV1 B41 infected in human U87 cells expressing CD4/CCR5 pretreated with virus for 72 hrs followed by infection of cells measured after 48 hrs by luciferase reporter gene assay; assay type: functional, organism-based; conditions: Human immunodeficiency virus 1, B41, U-87 MG
Summary of the method: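 Late-stage assay. B41 Env-pseudotyped luciferase viruses are produced in 293T cells with compound (100 μM to 0.01 μM, equal DMSO) or DMSO vehicle for 72 h at 37°C. Supernatants are clarified, filtered, freeze-thawed once, diluted ten-fold and used to infect U87.CD4.CCR5 cells for 48 h at 37°C. Lysate luciferase is normalized to virus made in vehicle-treated cells.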

U-87 MG = assay: Cytotoxicity against human U87 cells expressing CD4/CCR5; assay type: cell-based; conditions: u-87mg atcc
[7] = molecular target: T1, Structural capsid protein (Human immunodeficiency virus 1, UniProt Q76129); assay: Binding affinity to HIV1 NL4-3 N-terminal domain capsid protein by surface plasmon resonance
T1 sequence (Q76129 whole entry, the tested form may be a part): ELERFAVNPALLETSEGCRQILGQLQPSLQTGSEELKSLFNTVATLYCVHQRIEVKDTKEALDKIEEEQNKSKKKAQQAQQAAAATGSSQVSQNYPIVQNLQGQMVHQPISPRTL
Summary of the method: (§1)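 SPR at 25°C. HIV-1 NL4-3 CA constructs are amine-coupled at 100 µg/ml in 10 mM sodium acetate, pH 5.0, onto an EDC/sulfo-NHS-activated GLH chip, then ethanolamine-capped. Compound serial dilutions in PBS, 3% DMSO, 0.005% polysorbate 20, pH 7.4 are injected at 100 µl/min with 1 min association and up to 5 min dissociation. Reference-subtracted; KD by equilibrium analysis, at least three experiments.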

[8] = molecular target: T1, Structural capsid protein; assay: Binding affinity to HIV1 NL4-3 monomeric capsid protein by surface plasmon resonance; summary of the method: as §1
[9] = molecular target: T1, Structural capsid protein; assay: Binding affinity to HIV1 NL4-3 hexameric capsid protein by surface plasmon resonance; summary of the method: as §1
[10] = Therapeutic index, ratio of CC50 for human U87 cells to IC50 for ENV pseudotyped HIV1 B41 infected in human U87 cells expressing CD4/CCR5; assay type: toxicity, cell-based; conditions: read-out: Ratio CC50/IC50
[11] = system: Human immunodeficiency virus 1; assay: Antiviral activity against Human immunodeficiency virus 1 3B infected in human MT4 cells assessed as inhibition of virus-induced cytopathic effect at 2 uM after 5 days by CellTiter-Glo assay relative to control; assay type: functional; conditions: MT4, 120 h
[12] = Human immunodeficiency virus 1, NL4-3, MT4, 48 h, read-out: EC50

Compound	EC50 [1, 12] [µM]	CC50 (MT4; read-out: CC50) [µM]	selectivity ratio [2]	further results
COc1ccc(N(C)C(=O)[C@H](Cc2ccccc2)NC(=O)c2cn(C3CC(n4cc(C)c(=O)[nH]c4=O)OC3CO)nn2)cc1 (some centres not stated)	10.5	> 16.6	> 1.59	
COc1ccc(N(C)C(=O)[C@H](Cc2ccccc2)NC(=O)NS(=O)(=O)N2CCCc3ccccc32)cc1				EC50 [3]: 0.11 µM; CC50 at 96 h [4]: 33.3 µM
COc1ccc(N(C)C(=O)[C@H](Cc2ccccc2)NC(=O)c2cn(Cc3cccc(C)c3)nn2)cc1				EC50 ([1]; mt4): Not Active; CC50 (MT4): Not Active
COc1ccc(N(C)C(=O)[C@H](Cc2ccccc2)NC(=O)c2cn(Cc3cccc([N+](=O)[O-])c3)nn2)cc1				EC50 ([1]; mt4): Not Active; CC50 (MT4): Not Active
COc1ccc(N(C)C(=O)[C@H](Cc2ccccc2)NC(=O)c2cn(Cc3ccccc3[N+](=O)[O-])nn2)cc1	10.2	> 19.4	> 1.91	
COc1ccc(N(C)C(=O)[C@H](Cc2ccccc2)NC(=O)c2cn(CS(=O)(=O)c3ccccc3)nn2)cc1		> 18.7		EC50 ([1]; mt4): Not Active
COc1ccc(N(C)C(=O)[C@H](Cc2ccccc2)NC(=O)c2cn(CSc3ccccc3)nn2)cc1				EC50 ([1]; mt4): Not Active; CC50 (MT4): Not Active
COc1ccc(N(C)C(=O)[C@H](Cc2ccccc2)NC(=O)c2cn(Cc3cccc(C#N)c3)nn2)cc1	9.11	> 21.5	> 2.36	
COc1ccc(N(C)C(=O)[C@H](Cc2ccccc2)NC(=O)c2cn(Cc3ccccc3C)nn2)cc1	8	> 20.7	> 2.58	
COc1ccc(N(C)C(=O)[C@H](Cc2ccccc2)NC(=O)c2cn(Cc3cccc4ccccc34)nn2)cc1	> 19.2	> 19.2		
COc1ccc(N(C)C(=O)[C@H](Cc2ccccc2)NC(=O)c2cn(Cc3ccccc3C#N)nn2)cc1	> 21.5	> 21.5		
Cc1[nH]c2ccccc2c1CC(=O)N[C@@H](Cc1ccccc1)C(=O)N(C)c1ccccc1	5.95	> 70.5		IC50 [5]: 0.1 µM; IC50 [6]: 8.3 µM; CC50 (U-87 MG): 73 µM
COc1ccc(N(C)C(=O)[C@H](Cc2ccccc2)NC(=O)c2cn(C[S+]([O-])c3ccccc3)nn2)cc1 (some centres not stated)	6.65	> 19.3	> 2.91	Kd [7]: 28.2 µM; Kd [8]: 12.7 µM; Kd [9]: 93.3 µM
COc1ccc(N(C)C(=O)[C@H](Cc2ccccc2)NC(=O)c2cn(Cc3ccc([N+](=O)[O-])cc3)nn2)cc1	> 19.4	> 19.4		
COc1ccc(N(C)C(=O)[C@H](Cc2ccccc2)NC(=O)c2cn(Cc3ccc4ccccc4c3)nn2)cc1	4.33	> 57.7	> 13.3	Kd [7]: 32.7 µM; Kd [8]: 14 µM; Kd [9]: 11 µM; IC50 [5]: 7 µM; IC50 [6]: 31 µM; CC50 (U-87 MG): 54.8 µM; selectivity ratio [10]: 2.8
COc1ccc(N(C)C(=O)[C@H](Cc2ccccc2)NC(=O)c2cn(Cc3ccccc3Cl)nn2)cc1	> 19.8	> 19.8		
COc1ccc(N(C)C(=O)[C@H](Cc2ccccc2)NC(=O)Cn2nc(C(F)(F)F)c3c2CCCC3)cc1				inhibition at 2 µM [11]: 100%
COC(=O)c1cccc(-n2cc(C(=O)N[C@@H](Cc3ccccc3)C(=O)N(C)c3ccc(OC)cc3)nn2)c1	6.91	> 19.5	> 2.82	
COc1ccc(N(C)C(=O)[C@H](Cc2ccccc2)NC(=O)c2cn(Cc3ccc(C)cc3)nn2)cc1				EC50 ([1]; mt4): Not Active; CC50 (MT4): Not Active
COc1ccc(N(C)C(=O)[C@H](Cc2ccccc2)NC(=O)c2cn(Cc3ccc(C#N)cc3)nn2)cc1	8.98	> 21.5	> 2.4	
COc1ccc(N(C)C(=O)[C@H](Cc2ccccc2)NC(=O)c2cn(Cc3ccc(Cl)cc3)nn2)cc1	> 19.8	> 19.8		
COc1ccc(N(C)C(=O)[C@H](Cc2ccccc2)NC(=O)c2cn(-c3ccc4c(c3)OCO4)nn2)cc1	14.9	> 20	> 1.34	
COc1ccc(N(C)C(=O)[C@H](Cc2ccccc2)NC(=O)c2cn(Cc3cccc(Cl)c3)nn2)cc1				EC50 ([1]; mt4): Not Active; CC50 (MT4): Not Active
